# High-throughput results (PubChem)
# DNA FID counter-1 = compounds displacing fluorescent DNA intercalator, primary screen, artefact control for HCV NS3 helicase inhibitor project, biochemical, FID fluorescence | actives 0.17% (n = 290,000) | inhibition, % at 7.9 µM | DNA fluorescent intercalator displacement | AID 1845, 2009;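 further: 0% = vehicle and 100% = reference compound; higher means more ethidium bromide displaced from hairpin DNA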
# EBNA-1 inh = EBNA-1 DNA-binding inhibitors, primary screen, biochemical, fluorescence polarization; actives 0.34% (n = 300,000); inhibition, % at 14.8 µM; AID 1950, 2009; in the data active means inhibition above about 28%
# GPR7 antag = GPR7 receptor antagonists, primary screen, cell-based, fluorescence, single concentration | inhibition, % at 4.4 µM | AID 1861, 2009 | GPR7-expressing cells, fluorescence antagonist assay | actives 1.1% (n = 290,000); in the data active means inhibition above about 16%, passing the limit was not always enough;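 further: cells stimulated with the agonist NPW; 0% = agonist with vehicle and 100% = vehicle without agonist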
# Target sequence (P48145 whole entry, looked up): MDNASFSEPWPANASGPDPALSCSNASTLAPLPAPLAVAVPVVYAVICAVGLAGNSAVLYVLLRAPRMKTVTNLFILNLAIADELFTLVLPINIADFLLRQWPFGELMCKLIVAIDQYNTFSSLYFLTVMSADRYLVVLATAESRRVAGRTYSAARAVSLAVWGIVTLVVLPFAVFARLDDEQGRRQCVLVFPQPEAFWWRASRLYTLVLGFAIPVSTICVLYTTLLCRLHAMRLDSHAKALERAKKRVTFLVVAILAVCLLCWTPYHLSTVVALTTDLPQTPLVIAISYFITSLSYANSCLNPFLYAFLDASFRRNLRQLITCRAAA
# ZTA DNA inh = blocks Epstein-Barr virus ZTA, an EBNA-1 counter-screen. inhibition, % at 11 µM. P03206. ZTA-DNA binding, fluorescence polarization. actives 0.15% (n = 320,000); in the data active means inhibition above about 33%
# HCV NS3 hel inh = inhibitors of HCV NS3 helicase, primary screen, biochemical, Cy5 molecular beacon fluorescence; NS3 helicase DNA unwinding; inhibition, % at 10.9 µM; actives 0.56% (n = 290,000);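 active means inhibition above the mean of all tested compounds plus 3 SD, set per campaign, cut at about 35% in these data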;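 further: 0% = DMSO wells and 100% = thioflavine S control wells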
#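 System: NS3 helicase fragment of HCV / Schedule: 1 h at 25 °C / Control set: DMSO alone as 0% and 110 µM thioflavine S as 100% / Reagent: Cy5/quencher beacon DNA duplex and ATP to start / Technique: Cy5 fluorescence / Replication: singlicate / Evaluation: % inhibition of end-to-start signal ratio versus controls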
# NS3 hel confirm = HCV NS3 helicase inhibitors, retest, confirmation, biochemical, Cy5 molecular beacon fluorescence, triplicate; inhibition, % at 10.9 µM; NS3 helicase DNA unwinding; shares compounds with HCV NS3 hel inh; AID 1943, 2009; actives 31% (n = 1,600);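 active means inhibition above the mean of all tested compounds plus 3 SD, cutoff set per campaign, cut at about 36% in these data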
# DNA FID counter-2 = compounds displacing fluorescent DNA intercalator, artefact control for HCV NS3 helicase inhibitor project, biochemical, FID fluorescence, triplicate. inhibition, % at 7.9 µM. DNA fluorescent intercalator displacement. shares compounds with HCV NS3 hel inh. actives 4% (n = 1,600);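 further: 0% = vehicle and 100% = reference compound; higher means more displacement of ethidium bromide from the DNA hairpin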
# An asterisk follows results filed as active; i = inactive; . = no result given. Hits are enriched below; roughly 2% of the tested compounds scored in any of these assays. Unless noted, no stated cut-off is given here; in the data, active means inhibition above about 37%; inactive means the rest.
SMILES,DNA FID counter-1,EBNA-1 inh,GPR7 antag,ZTA DNA inh,HCV NS3 hel inh,NS3 hel confirm,DNA FID counter-2
Cc1ccc(C)c2[nH]c(=O)c(C(c3nnnn3Cc3ccco3)N3CCc4ccccc4C3)cc12 (stereo unspecified),-15,0,-12,-1,39*,4,-8
Cn1nc(C(F)(F)F)c(-c2cccc(C(F)(F)F)c2)c1NC(=O)c1nccnc1C(=O)O,-27,4,22,-3,51*,7,-8
CCCCn1c(N)c(N(CCOC)C(=O)c2cccc(S(=O)(=O)N(CC)c3ccccc3)c2)c(=O)[nH]c1=O,.,-1,.,-6,.,.,.
O=Cc1ccccc1Oc1ccccc1,2,5,-15,-3,0,.,.
O=C(CC1CC2CCC1C2)N1CCN(S(=O)(=O)c2ccccc2F)CC1 (stereo unspecified),.,.,.,1,.,.,.
CCc1nnc(NC(=O)c2cc(-c3ccco3)nc3ccccc23)s1,-10,5,-7,11,38*,-9,-7
CN1CC(=O)N(CC(=O)Nc2ccc(N3CCOCC3)cc2)C1=O,.,.,.,-9,.,.,.
CCOC(=O)C(Cc1ccccc1)NC(=O)CCc1nnc2ccc(N3CCOCC3)nn12 (stereo unspecified),-43,-6,-5,0,0,.,.
COc1ccc(/C=N/NC(=O)c2cccc(NC(=O)c3ccccc3Cl)c2)cc1,-27,-7,4,-18,61*,8,-36
Cc1ccccc1NC(=O)CSc1nc(=O)n(CCN2CCOCC2)c2c1CCCC2,.,13,.,4,.,.,.
Cc1ccc(N(CC(=O)NCc2ccccc2Cl)S(=O)(=O)c2c(C)noc2C)cc1,-39,-6,13,-5,-23,.,.
CCN(CC)S(=O)(=O)c1ccc(N2CCOCC2)c(NC(=O)C2=COCCO2)c1,-33,2,-7,-17,-4,.,.
CCC(CC)C(=O)Nc1ccc(Cl)c(Cl)c1,0,-14,-16,-23,1,.,.
CCOC(=O)C1=C(N)N2C(=O)C(C)SC2=C(C(=O)OCC)C1c1ccc(O)cc1 (stereo unspecified),-29,10,17,-1,39*,-27,-29
Cc1ccc(/C=C(/NC(=O)c2ccccc2)C(=O)NC(Cc2c[nH]c3ccccc23)C(=O)O)cc1 (stereo unspecified),-19,3,2,1,13,.,.
CCc1ccc(N=Nc2ccc(O)c3[nH]cnc23)cc1,.,.,.,2,.,.,.
CN1CCN(S(=O)(=O)c2ccc(N3CCN(C(c4ccccc4)c4ccccc4)CC3)nc2)CC1,-2,-2,-15,-4,43*,8,51*
CCN(CC)c1ccc(S(=O)(=O)Nc2cc(Cl)ccc2Cl)cc1NC(=S)NC(=O)C1CCCC1,-33,13,-38,-2,58*,23,-9
COC(=O)c1cc2c(C)c(C)c3ccccn3c-2c1C(=O)OC,4,7,6,-14,-1,.,.
CCOC(=O)c1cc2c(=O)n3ccccc3nc2n(Cc2ccco2)c1=NC(=O)c1ccc(OC)cc1OC,-24,-2,-1,8,51*,-9,-6
COc1ccc2[nH]c(=O)cc(C(=O)O)c2c1,-1,-3,13,6,9,.,.
CCc1cc2c(=O)n(Cc3ccco3)c(SCC(=O)N3CCCc4ccccc43)nc2s1,-32,7,-4,3,43*,25,-16
CCC(=O)Nc1nnc(S(=O)(=O)N(C)c2cc(C)cc(C)c2)s1,-25,.,-8,.,-11,.,.
Cc1cccc(NC(=O)CC2Nc3cccc4cccc(c34)NC2=O)c1 (stereo unspecified),-12,-10,-13,12,45*,-26,14
COc1ccc(OC)c(/C=C2\SC(=S)N(C(C(=O)O)c3ccccc3)C2=O)c1 (stereo unspecified),-13,4,7,17,47*,84*,16
O=C1C=C(O)c2cccc(O)c2C1=O,.,-7,.,5,.,.,.
